Test results as given in ChEMBL document CHEMBL3797037, “Kinetically Selective Inhibitors of Human Carbonic Anhydrase Isozymes I, II, VII, IX, XII, and XIII” (J Med Chem, 2016).
pKd: −log10 of the molar value. Activity calls are given as the source filed them. No cut-off for these calls is given here.

Columns and labels:
[1] = biological target: T1, Carbonic anhydrase 13 (Homo sapiens, UniProt Q8N1Q1); assay: Binding affinity to human recombinant CA13 by fluorescence-based thermal shift assay
Target sequence in this assay (Q8N1Q1 whole entry, the tested form may be a part): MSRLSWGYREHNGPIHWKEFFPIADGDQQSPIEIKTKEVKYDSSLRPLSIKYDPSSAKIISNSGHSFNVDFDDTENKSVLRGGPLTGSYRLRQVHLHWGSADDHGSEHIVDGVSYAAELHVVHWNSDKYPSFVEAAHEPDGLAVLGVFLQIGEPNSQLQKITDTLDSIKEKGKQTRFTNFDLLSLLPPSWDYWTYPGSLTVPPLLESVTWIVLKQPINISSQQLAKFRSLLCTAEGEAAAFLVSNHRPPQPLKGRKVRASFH

[2] = biological target: T2, Carbonic anhydrase 9 (Homo sapiens, UniProt Q16790); assay: Binding affinity to human recombinant CA9 catalytic domain assessed as association rate constant at pH 8 by surface plasmon resonance assay
How it was run: (§1)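 pH-dependence SPR on CA IX or CA XII catalytic domain surfaces, using a denatured-protein reference. Buffers were 50 mM sodium phosphate, 150 mM NaCl, 0.05 % Tween-20 and 2 % DMSO at pH 6.0, 7.0 or 8.0. Ligands ran as 2-fold series (62.5–2000 or 31.3–1000 nM) with 60 s injection and 90–360 s dissociation. Triplicates used a new surface each time. KD = kd/ka from the kinetic fit.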

[3] = biological target: T3, Carbonic anhydrase 12 (Homo sapiens, UniProt O43570); assay: Binding affinity to human recombinant CA12 catalytic domain by fluorescence-based thermal shift assay
T3 sequence (O43570 whole entry, the tested form may be a part): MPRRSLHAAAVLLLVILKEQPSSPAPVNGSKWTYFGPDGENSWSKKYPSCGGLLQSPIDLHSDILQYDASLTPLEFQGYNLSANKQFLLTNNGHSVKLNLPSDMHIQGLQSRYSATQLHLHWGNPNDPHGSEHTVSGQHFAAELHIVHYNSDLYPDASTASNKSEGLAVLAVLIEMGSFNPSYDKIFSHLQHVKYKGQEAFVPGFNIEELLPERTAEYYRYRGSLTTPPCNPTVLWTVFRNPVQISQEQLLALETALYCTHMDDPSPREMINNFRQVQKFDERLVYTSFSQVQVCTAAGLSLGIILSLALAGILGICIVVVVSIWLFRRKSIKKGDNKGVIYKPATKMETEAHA

[4] = biological target: T3, Carbonic anhydrase 12; assay: Binding affinity to human recombinant CA12 catalytic domain assessed as dissociation constant calculated from saturation signal at pH 8 by surface plasmon resonance assay
[5] = biological target: T2, Carbonic anhydrase 9; assay: Binding affinity to human recombinant CA9 catalytic domain assessed as dissociation constant calculated from kinetic parameters at pH 6 by surface plasmon resonance assay; how it was run: as §1
[6] = biological target: T2, Carbonic anhydrase 9; assay: Binding affinity to human recombinant CA9 catalytic domain assessed as association rate constant at pH 7 by surface plasmon resonance assay; how it was run: as §1
[7] = biological target: T1, Carbonic anhydrase 13; assay: Slow rate dissociation at human recombinant CA13 after 30 sec by surface plasmon resonance assay
How it was run: (§2)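 SPR kinetics at 25 °C on amine-coupled isozyme surfaces, with immobilization protein level and acetate coupling pH set per isozyme. Running buffer PBST, pH 7.4, with 2 % DMSO. Ligands run as 2-fold series from 15.6 to 2000 nM at 30 or 90 µL/min, with 30 s association and 180 s dissociation.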
Target sequence in this assay (Q8N1Q1 whole entry, looked up, the tested form may be a part): as the sequence (Q8N1Q1 whole entry, the tested form may be a part) above

[8] = biological target: T4, Carbonic anhydrase 7 (Homo sapiens, UniProt P43166); assay: Binding affinity to human recombinant CA7 assessed as dissociation rate constant after 30 secs by surface plasmon resonance assay
T4 sequence (P43166 whole entry, the tested form may be a part): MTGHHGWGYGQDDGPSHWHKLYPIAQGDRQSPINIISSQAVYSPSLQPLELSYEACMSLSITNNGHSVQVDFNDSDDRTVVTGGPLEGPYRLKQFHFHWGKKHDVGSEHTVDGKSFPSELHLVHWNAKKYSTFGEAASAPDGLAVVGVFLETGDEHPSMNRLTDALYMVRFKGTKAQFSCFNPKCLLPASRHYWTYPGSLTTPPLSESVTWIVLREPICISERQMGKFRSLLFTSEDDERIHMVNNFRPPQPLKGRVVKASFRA

[9] = biological target: T2, Carbonic anhydrase 9; assay: Binding affinity to human recombinant CA9 catalytic domain assessed as association rate constant at pH 6 by surface plasmon resonance assay; how it was run: as §1
[10] = biological target: T2, Carbonic anhydrase 9; assay: Binding affinity to human recombinant CA9 catalytic domain assessed as dissociation rate constant at pH 6 by surface plasmon resonance assay; how it was run: as §1
[11] = biological target: T4, Carbonic anhydrase 7; assay: Binding affinity to human recombinant CA7 after 30 secs by surface plasmon resonance assay
[12] = biological target: T2, Carbonic anhydrase 9; assay: Binding affinity to human recombinant CA9 catalytic domain assessed as association rate constant after 30 secs by surface plasmon resonance assay; how it was run: as §2
[13] = biological target: T5, Carbonic anhydrase 1 (Homo sapiens, UniProt P00915); assay: Binding affinity to human recombinant CA1 expressed in Escherichia coli by fluorescence-based thermal shift assay
Target sequence in this assay (P00915 whole entry): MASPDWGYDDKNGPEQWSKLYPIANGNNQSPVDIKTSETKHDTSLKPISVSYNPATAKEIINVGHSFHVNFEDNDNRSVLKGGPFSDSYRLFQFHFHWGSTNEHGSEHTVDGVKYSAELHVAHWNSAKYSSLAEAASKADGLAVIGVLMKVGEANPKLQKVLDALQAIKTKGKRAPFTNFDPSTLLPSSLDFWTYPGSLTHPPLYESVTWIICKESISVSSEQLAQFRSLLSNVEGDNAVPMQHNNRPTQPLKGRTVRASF

[14] = biological target: T6, Carbonic anhydrase 2 (Homo sapiens, UniProt P00918); assay: Binding affinity to human recombinant CA2 expressed in Escherichia coli by fluorescence-based thermal shift assay
[15] = biological target: T2, Carbonic anhydrase 9; assay: Binding affinity to human recombinant CA9 catalytic domain after 30 secs by surface plasmon resonance assay
How it was run: (§3)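 SPR kinetics at 25 °C on amine-coupled isozyme surfaces, with immobilization protein level and acetate coupling pH set per isozyme. Running buffer PBST, pH 7.4, with 2 % DMSO.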

[16] = biological target: T3, Carbonic anhydrase 12; assay: Binding affinity to human recombinant CA12 catalytic domain assessed as dissociation constant calculated from saturation signal at pH 7 by surface plasmon resonance assay
[17] = biological target: T3, Carbonic anhydrase 12; assay: Binding affinity to human recombinant CA12 catalytic domain assessed as dissociation constant calculated from saturation signal at pH 6 by surface plasmon resonance assay
[18] = biological target: T2, Carbonic anhydrase 9; assay: Binding affinity to human recombinant CA9 catalytic domain assessed as dissociation rate constant at pH 8 by surface plasmon resonance assay; how it was run: as §1
[19] = biological target: T2, Carbonic anhydrase 9; assay: Binding affinity to human recombinant CA9 catalytic domain assessed as dissociation rate constant at pH 7 by surface plasmon resonance assay; how it was run: as §1
[20] = biological target: T2, Carbonic anhydrase 9; assay: Binding affinity to human recombinant CA9 catalytic domain assessed as dissociation constant calculated from kinetic parameters at pH 7 by surface plasmon resonance assay; how it was run: as §1
[21] = biological target: T3, Carbonic anhydrase 12; assay: Binding affinity to human recombinant CA12 catalytic domain after 30 secs by surface plasmon resonance assay
[22] = biological target: T2, Carbonic anhydrase 9; assay: Binding affinity to human recombinant CA9 catalytic domain by fluorescence-based thermal shift assay
[23] = biological target: T4, Carbonic anhydrase 7; assay: Binding affinity to human recombinant CA7 by fluorescence-based thermal shift assay
[24] = biological target: T2, Carbonic anhydrase 9; assay: Binding affinity to human recombinant CA9 catalytic domain assessed as dissociation constant calculated from kinetic parameters at pH 8 by surface plasmon resonance assay; how it was run: as §1
[25] = biological target: T5, Carbonic anhydrase 1; assay: Binding affinity to human recombinant CA1 expressed in Escherichia coli assessed as association rate constant after 30 secs by surface plasmon resonance assay
How it was run: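 Full-length enzyme amine-coupled to a carboxymethyl-dextran chip (75 µg/mL in 10 mM sodium acetate pH 5, about 6000 RU). SPR at 25 °C in PBST pH 7.4 with 2% DMSO. Ligands injected as 2-fold series, 15.6–2000 nM, at 30 or 90 µL/min. Association 30 s, dissociation 180 s. Regeneration with 200 µM sulphanilamide. ka from non-linear fit to a one-step binding model with mass transport.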
Target sequence in this assay (P00915 2-261 limits assumed): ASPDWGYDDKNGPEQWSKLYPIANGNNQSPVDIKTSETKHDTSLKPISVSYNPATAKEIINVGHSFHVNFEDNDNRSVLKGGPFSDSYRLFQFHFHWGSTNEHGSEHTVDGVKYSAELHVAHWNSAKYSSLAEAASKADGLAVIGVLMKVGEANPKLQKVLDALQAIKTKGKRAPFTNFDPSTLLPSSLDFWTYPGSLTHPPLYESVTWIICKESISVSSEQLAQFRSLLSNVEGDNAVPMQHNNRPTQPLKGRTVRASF

[26] = biological target: T2, Carbonic anhydrase 9; assay: Binding affinity to human recombinant CA9 catalytic domain assessed as dissociation constant calculated from saturation signal at pH 6 by surface plasmon resonance assay
How it was run: (§4)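 CA IX catalytic domain SPR in 50 mM sodium phosphate, 150 mM NaCl at pH 6.0, 7.0 or 8.0, run as triplicates on fresh surfaces. KD was fitted by steady-state approximation, R = Rmax[L]/([L]+KD), using the saturation signal averaged from three points in the last 10 s of a 60 s injection.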

[27] = biological target: T2, Carbonic anhydrase 9; assay: Binding affinity to human recombinant CA9 catalytic domain assessed as dissociation rate constant after 30 secs by surface plasmon resonance assay; how it was run: as §3
[28] = biological target: T2, Carbonic anhydrase 9; assay: Binding affinity to human recombinant CA9 catalytic domain assessed as dissociation constant calculated from saturation signal at pH 8 by surface plasmon resonance assay; how it was run: as §4
[29] = biological target: T2, Carbonic anhydrase 9; assay: Binding affinity to human recombinant CA9 catalytic domain assessed as dissociation constant calculated from saturation signal at pH 7 by surface plasmon resonance assay; how it was run: as §4
[30] = biological target: T3, Carbonic anhydrase 12; assay: Slow rate dissociation at human recombinant CA12 catalytic domain after 30 sec by surface plasmon resonance assay; how it was run: as §2
[31] = biological target: T6, Carbonic anhydrase 2; assay: Binding affinity to human recombinant CA2 expressed in Escherichia coli after 30 secs by surface plasmon resonance assay
[32] = biological target: T1, Carbonic anhydrase 13; assay: Binding affinity to human recombinant CA13 after 30 secs by surface plasmon resonance assay
Target sequence in this assay (Q8N1Q1 whole entry, the tested form may be a part): as the sequence (Q8N1Q1 whole entry, the tested form may be a part) above

[33] = biological target: T2, Carbonic anhydrase 9; assay: Slow rate dissociation at human recombinant CA9 catalytic domain after 30 sec by surface plasmon resonance assay; how it was run: as §2
[34] = biological target: T1, Carbonic anhydrase 13; assay: Binding affinity to human recombinant CA13 assessed as dissociation rate constant after 30 secs by surface plasmon resonance assay
Target sequence in this assay (Q8N1Q1 whole entry, the tested form may be a part): as above

[35] = biological target: T5, Carbonic anhydrase 1; assay: Binding affinity to human recombinant CA1 expressed in Escherichia coli after 30 secs by surface plasmon resonance assay; how it was run: as §3
Target sequence in this assay (P00915 whole entry): as the sequence (P00915 whole entry) above

[36] = biological target: T6, Carbonic anhydrase 2; assay: Binding affinity to human recombinant CA2 expressed in Escherichia coli assessed as dissociation rate constant after 30 secs by surface plasmon resonance assay
[37] = biological target: T5, Carbonic anhydrase 1; assay: Binding affinity to human recombinant CA1 expressed in Escherichia coli assessed as dissociation rate constant after 30 secs by surface plasmon resonance assay; how it was run: as §3
Target sequence in this assay (P00915 whole entry): as above

[38] = biological target: T4, Carbonic anhydrase 7; assay: Slow rate dissociation at human recombinant CA7 after 30 sec by surface plasmon resonance assay; how it was run: as §2
[39] = biological target: T4, Carbonic anhydrase 7; assay: Reversible binding affinity to human recombinant CA7
[40] = biological target: T3, Carbonic anhydrase 12; assay: Binding affinity to human recombinant CA12 catalytic domain assessed as dissociation rate constant after 30 secs by surface plasmon resonance assay

Row | pKd [1] | K [2] | pKd [3] | pKd [5] | K [6] | Activity [7] | koff (dissociation rate constant) [8] | K [9] | Dissociation rate constant (koff) [10] | pKd [11] | K [12] | pKd [13] | pKd [14] | pKd [15] | pKd [21] | pKd [22] | pKd [23] | K [25] [×10⁵ /M/s] | koff (dissociation rate constant) [27] [×10⁻¹ /s] | pKd [31] | SMILES | further results
1 | 7.48 | 3.3 ×10⁵ /M/s | 7.00 | 6.85 | 1.6 ×10⁵ /M/s | Active | 1 ×10⁻² /s | 5.8 ×10⁴ /M/s | 7.9 ×10⁻³ /s | 6.29 | 2.9 ×10⁵ /M/s | 5.04 | 6.35 | 7.57 | 6.40 | 9.77 | 7.13 | – | – | – | CCCSc1c(F)c(F)c(S(N)(=O)=O)c(NC2CCCCCCC2)c1F | pKd [4]: 6.41; pKd [16]: 6.08; pKd [17]: 5.59; Dissociation rate constant (koff) [18]: 6.2 ×10⁻³ /s; Dissociation rate constant (koff) [19]: 7.2 ×10⁻³ /s; pKd [20]: 7.34; pKd [24]: 7.72
2 | 9.38 | – | 7.00 | – | – | Active | 1.3 ×10⁻² /s | – | – | 7.35 | 6.5 ×10⁶ /M/s | 7.60 | 8.62 | 7.80 | 7.02 | 8.70 | 8.51 | 3.9 | 1 | 8.19 | CNc1c(F)c(S(N)(=O)=O)c(F)c(F)c1S(=O)(=O)CCc1ccccc1 | pKd [35]: 7.60; Dissociation rate constant (koff) [36]: 8.2 ×10⁻³ /s; Activity [39]: inactive; Dissociation rate constant (koff) [40]: 1.4 ×10⁻¹ /s; Kd [37]: 1 ×10⁻² /s

Second part, the molecule before the results:

Row | SMILES | pKd [1] | K [2] | pKd [3] | pKd [5] | K [6] | Activity [7] | koff (dissociation rate constant) [8] | K [9] | Dissociation rate constant (koff) [10] | pKd [11] | K [12] | pKd [13] | pKd [14] | pKd [15] | pKd [21] | pKd [22] | pKd [23] | K [25] [×10⁵ /M/s] | koff (dissociation rate constant) [27] [×10⁻¹ /s] | pKd [31] | further results
3 | NS(=O)(=O)c1ccc(C(=O)CSc2ncccn2)cc1Cl | – | 1.7 ×10⁶ /M/s | – | 5.96 | 1.8 ×10⁶ /M/s | – | – | 4.4 ×10⁵ /M/s | 4.3 ×10⁻¹ /s | – | 1.8 ×10⁶ /M/s | – | – | 6.82 | – | 6.96 | – | 3.1 | 2.6 | – | pKd [26]: 6.03; pKd [28]: 6.72; Dissociation rate constant (koff) [18]: 1.8 ×10⁻¹ /s; Dissociation rate constant (koff) [19]: 3 ×10⁻¹ /s; pKd [20]: 6.80; pKd [29]: 6.59; pKd [24]: 7.00
4 | CCCS(=O)(=O)c1c(F)c(F)c(S(N)(=O)=O)c(F)c1NC1CCCCCCC1 | 8.66 | – | 8.96 | – | – | – | 2 ×10⁻³ /s | – | – | 7.40 | – | 6.48 | 7.70 | – | – | 11.17 | 8.49 | – | – | 7.00 | Activity [30]: Active; pKd [32]: 7.82; Activity [33]: Active
5 | COc1ccc(CNc2c(F)c(F)c(F)c(F)c2S(N)(=O)=O)cc1 | 7.30 | – | 6.48 | – | – | – | 1.4 ×10⁻¹ /s | – | – | 5.32 | 1.8 ×10⁶ /M/s | 7.60 | 7.11 | 6.82 | – | 7.66 | 6.60 | 1.1 | 2.6 | 7.18 | koff [34]: 2.2 ×10⁻² /s; pKd [35]: 7.21; Dissociation rate constant (koff) [36]: 2.6 ×10⁻² /s; pKd [32]: 6.68; Kd [37]: 6.6 ×10⁻³ /s
6 | CC(C)(C)Nc1c(F)c(S(N)(=O)=O)c(F)c(F)c1S(=O)(=O)CCc1ccccc1 | 8.82 | – | 7.77 | – | – | Active | – | – | – | – | 7 ×10⁵ /M/s | 6.66 | 9.23 | 8.04 | 7.23 | 9.70 | 10.11 | – | – | – | Activity [38]: Active; Activity [39]: inactive; Dissociation rate constant (koff) [40]: 1.1 ×10⁻² /s
